Common to all, as to format: functional
Assay [1] deals with Aspergillus fumigatus. Kind of assay: In vitro antifungal activity against Aspergillus fumigatus. The gist of the method: (§1)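 Broth microdilution MIC in Sabouraud's glucose broth; final inocula 1 × 10^5 cells/mL (yeast) or 1 × 10^5 conidia/mL (mold and dermatophyte).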
The test system of assay [2] is Candida albicans. Kind of assay: In vitro antifungal activity against Candida albicans. As to conditions: Candida albicans; read-out: MIC. The gist of the method: as §1
Assay [3] concerns Candida albicans. Kind of assay: Minimum effective concentration for inhibition of pseudomycelium formation in Candida albicans. As to conditions: for minimal effective concentration: Candida albicans, read-out: MEC. In a few lines:
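C. albicans KE-2 (clinical isolate) at a final 1 × 10^6 yeast cells/mL in EMEM with 20% calf serum; compounds diluted by the same microtiter system as for MICs. After incubation, wells were Giemsa-stained (5% in phosphate buffer) and read by microscope. MEC is the lowest concentration preventing typical pseudomycelium formation.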

The test system of assay [4] is Mus musculus. Kind of assay: Ratio of in vivo number of survivors / total infected. The arrangement: reference not given here.
In assay [5] the test system is Trichophyton benhamiae. Kind of assay: In vitro antifungal activity against Trichophyton asteroides. In a few lines:
as §1

Setting [6] is: Aspergillus fumigatus, read-out: MIC.
Where [7] appears, read: Trichophyton benhamiae, read-out: MIC.

In brackets after ≈: the same amount, converted by molar mass.

The MIC is the lowest concentration that inhibits growth of the organism.

As for `O=C(c1ccc(Cl)cc1Cl)[C@](O)(Cn1cncn1)c1ccc(Cl)cc1Cl`, the MIC in assay [1] (setting [6]) is greater than 100 mg/L; in assay [2] it was greater than 100 mg/L; in assay [5] (setting [7]) it was 0.1 mg/L (≈ 0.232 µM). Besides, the minimal effective concentration in assay [3] stood at 0.08 µg/mL. Moreover, the No. of survivors in assay [4] is recorded as 8.
As for `O=S1O[C@H](c2ccc(Cl)cc2Cl)[C@](Cn2cncn2)(c2ccc(Cl)cc2)O1` (some centres undefined), the figures for the MIC in assay [1] (setting [6]), in assay [2] and in assay [5] (setting [7]) were greater than 100 mg/L, 100 mg/L (≈ 225 µM) and 0.1 mg/L (≈ 0.225 µM), respectively. Further, the minimal effective concentration in assay [3] is 0.02 µg/mL. Further, in assay [4], the No. of survivors is on record as 7.
For `CC(C)CC(=O)C(O)(Cn1cncn1)c1ccc(Cl)cc1` (centres undefined), the MIC in assay [1] (setting [6]) turned out to be 50 mg/L (≈ 162 µM); in assay [2], 100 mg/L (≈ 325 µM); in assay [5] (setting [7]), 0.1 mg/L (≈ 0.325 µM). Further, the minimal effective concentration in assay [3] worked out at 0.04 µg/mL. The No. of survivors in assay [4] is reported as 0.
For `O=C(c1ccccc1Cl)C(O)(Cn1cncn1)c1ccc(Cl)cc1` (centres undefined) the same measures were greater than 100 mg/L, greater than 100 mg/L, 0.4 mg/L (≈ 1.1 µM), greater than 20 µg/mL and 0.
As to `O=C(c1ccc(Cl)cc1)C(O)(Cn1ccnc1)c1ccc(Cl)cc1Cl` (centres undefined), the figures for the MIC in assay [1] (setting [6]), in assay [2] and in assay [5] (setting [7]) were greater than 100 mg/L, greater than 100 mg/L and 0.1 mg/L (≈ 0.253 µM), respectively. Further, the minimal effective concentration in assay [3] is 2.5 µg/mL. Moreover, the No. of survivors in assay [4] amounted to 0.
For the molecule `O=C(C1CCCC1)C(O)(Cn1cncn1)c1ccc(Cl)cc1Cl` (centres undefined), the MIC in assay [1] (setting [6]) was greater than 100 mg/L; in assay [2] it was 50 mg/L (≈ 141 µM); in assay [5] (setting [7]) it was 0.1 mg/L (≈ 0.282 µM). For the same molecule, the minimal effective concentration in assay [3] is 0.02 µg/mL. The No. of survivors in assay [4] was 0.
`CC(C)C(=O)C(O)(Cn1ccnc1)c1ccc(Cl)cc1Cl` (centres undefined): the MIC in assay [1] (setting [6]) is greater than 100 mg/L; in assay [2] it was greater than 100 mg/L; in assay [5] (setting [7]) it was 0.1 mg/L (≈ 0.306 µM). Besides, the minimal effective concentration in assay [3] was 0.04 µg/mL. Besides, in assay [4], the No. of survivors turned out to be 1.
Turning to `O=C(c1ccccc1Cl)C(O)(Cn1cncn1)c1ccc(Cl)cc1Cl` (centres undefined), the MIC in assay [1] (setting [6]) is greater than 100 mg/L; in assay [2] it was greater than 100 mg/L; in assay [5] (setting [7]), 0.1 mg/L (≈ 0.252 µM). Further, the minimal effective concentration in assay [3] worked out at 0.04 µg/mL. Further, the No. of survivors in assay [4] is given as 8.
In the case of `O=C(c1ccc(Cl)cc1Cl)C(O)(Cn1cncn1)c1ccccc1Cl` (centres undefined), the MIC came out at 100 mg/L (≈ 252 µM) in assay [1] (setting [6]), 100 mg/L (≈ 252 µM) in assay [2] and 0.1 mg/L (≈ 0.252 µM) in assay [5] (setting [7]). The minimal effective concentration in assay [3] worked out at 0.31 µg/mL. Moreover, the No. of survivors in assay [4] amounted to 7.
Take `OC(c1ccccc1Cl)C(O)(Cn1cncn1)c1ccccc1Cl` (centres undefined): the figures for the MIC in assay [1] (setting [6]), in assay [2] and in assay [5] (setting [7]) were 6.3 mg/L (≈ 17.3 µM), 100 mg/L (≈ 275 µM) and 0.1 mg/L (≈ 0.275 µM), respectively. Moreover, the minimal effective concentration in assay [3] is 0.08 µg/mL. Further, the No. of survivors in assay [4] turned out to be 2.
Consider `O=C1O[C@H](c2ccccc2Cl)[C@@](Cn2cncn2)(c2ccccc2Cl)O1`, for which the results for the MIC in assay [1] (setting [6]), in assay [2] and in assay [5] (setting [7]) were greater than 100 mg/L, greater than 100 mg/L and 12.5 mg/L (≈ 32 µM), respectively. Also, the minimal effective concentration in assay [3] was found to be 0.31 µg/mL. The No. of survivors in assay [4] came to 0.
In the case of `CCCC(O)(Cn1cncn1)C(=O)c1ccc(Cl)cc1Cl` (centres undefined), the MIC in assay [1] (setting [6]) was 50 mg/L (≈ 152 µM); in assay [2], greater than 100 mg/L; in assay [5] (setting [7]) it was 0.4 mg/L (≈ 1.22 µM). For the same molecule, the minimal effective concentration in assay [3] turned out to be 1.25 µg/mL. Besides, the No. of survivors in assay [4] is reported as 1.
With `O=C1O[C@H](c2ccc(Cl)cc2Cl)[C@@](Cn2cncn2)(c2ccc(Cl)cc2)O1`, the MIC in assay [1] (setting [6]) was greater than 100 mg/L; in assay [2], 50 mg/L (≈ 118 µM); in assay [5] (setting [7]), 0.1 mg/L (≈ 0.235 µM). In assay [3], the minimal effective concentration is 0.63 µg/mL. Moreover, in assay [4], the No. of survivors is on record as 8.
For the molecule `O=S1O[C@H](c2ccc(Cl)cc2Cl)[C@@](Cn2cncn2)(c2ccc(Cl)cc2)O1` (some centres undefined), the minimal inhibitory concentration (MIC) in assay [1] (setting [6]) was greater than 100 mg/L; in assay [2] it was 100 mg/L (≈ 225 µM); in assay [5] (setting [7]) it was 0.1 mg/L (≈ 0.225 µM). In addition, the minimal effective concentration in assay [3] was 0.08 µg/mL. In addition, the No. of survivors in assay [4] is 5.
As for `Cc1ccc(C(=O)C(O)(Cn2cncn2)c2ccccc2Cl)cc1` (centres undefined), the MIC was greater than 100 mg/L in assay [1] (setting [6]), greater than 100 mg/L in assay [2] and 0.8 mg/L (≈ 2.34 µM) in assay [5] (setting [7]). The minimal effective concentration in assay [3] is 2.5 µg/mL. In addition, in assay [4], the No. of survivors was found to be 1.
Regarding `CC(=O)C(O)(Cn1cncn1)c1ccc(Cl)cc1Cl` (centres undefined), the MIC in assay [1] (setting [6]) was 50 mg/L (≈ 167 µM); in assay [2], greater than 100 mg/L; in assay [5] (setting [7]) it was 0.2 mg/L (≈ 0.666 µM). Besides, the minimal effective concentration in assay [3] worked out at 0.04 µg/mL. Moreover, the No. of survivors in assay [4] is on record as 2.
On to `O=C(c1ccc(Cl)cc1Cl)C(O)(Cn1ccnc1)c1ccc(Cl)cc1Cl` (centres undefined), for which the results for the MIC in assay [1] (setting [6]), in assay [2] and in assay [5] (setting [7]) were 25 mg/L (≈ 58.1 µM), 50 mg/L (≈ 116 µM) and 0.1 mg/L (≈ 0.232 µM), respectively. Besides, the minimal effective concentration in assay [3] was 5 µg/mL. Besides, the No. of survivors in assay [4] came to 1.
Turning to `CC(O)(c1ccc(F)cc1)C(O)(Cn1cncn1)c1ccc(F)cc1` (stereo in doubt; 160), the MIC is 25 mg/L (≈ 72.4 µM) in assay [1] and 0.1 mg/L (≈ 0.29 µM) in assay [5]. This molecule also gave an MEC in assay [3] of 0.16 µg/mL. Moreover, in assay [4], the No. of survivors is reported as 2.

These data come from ChEMBL document CHEMBL1123760, “Synthesis and oral antifungal activity of novel azolylpropanolones and related compounds” (1987).
